# Screening data from PubChem BioAssay.
# Only some compounds are listed: those with a hit (about 5.9% of all), similar ones and a draw of the others.
# MT1-MMP txn act = MT1-MMP promoter transcription activation; HT1080 MT1-MMP promoter luciferase reporter, luminescence, overnight; hits give high values; activation factor at 10 µM; 0.16% of 86,000 active;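 active means activation factor of at least 2 for MT1-MMP transcription at 10 µM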
# Fibroblast inh = blocks proliferation of human lung fibroblasts. LL 47 human lung fibroblast viability, ATP luminescence; hits give low values. viability, % at 10 µM. 1.1% of 85,000 active. AID 719;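 active means viability at or below 50% in the single dose screen; inactive means viability above 50%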;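 further: compound exposure lasted 72 h before the ATP readout; 100% = median luminescence of untreated cell-only wells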
#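 Times – overnight cell rest, 72 h compound treatment at 37 °C · Test system – human lung fibroblast line LL 47, low passage · Amount – 1,150 cells in each well · Controls – cell-only wells, no compound · Doses – 0.1% DMSO in all compound wells · Measured by – CellTiter-Glo luminescence · Buffer or medium – IMEM plus 15% FBS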
# Jurkat tox 60K = reduces viability or proliferation of Jurkat cells; inhibition, % at 4 µM; 1.2% of 56,000 active; Jurkat E6.1 viability, ATP luminescence, 48 h;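 active means inhibition above the mean inhibition of all tested compounds plus 3 SD, cut at about 28% in these data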
# Pyk2 oligo antag = antagonists of human Pyk2 oligomerization; Q14289; Q293 cells, Pyk2 FERM NanoBiT luminescence; hits give low values; z-score (the deposit names both 25 µM and 10 µM); 0.83% of 99,000 active; AID 1347419;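 active means Z-score of -3 or lower, scaled per plate to the spread of control and sample wells; inactive means z-score above -3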;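 further: negative z-score means lost luminescence so less FERM oligomerization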
# Target sequence (Q14289 whole entry, looked up): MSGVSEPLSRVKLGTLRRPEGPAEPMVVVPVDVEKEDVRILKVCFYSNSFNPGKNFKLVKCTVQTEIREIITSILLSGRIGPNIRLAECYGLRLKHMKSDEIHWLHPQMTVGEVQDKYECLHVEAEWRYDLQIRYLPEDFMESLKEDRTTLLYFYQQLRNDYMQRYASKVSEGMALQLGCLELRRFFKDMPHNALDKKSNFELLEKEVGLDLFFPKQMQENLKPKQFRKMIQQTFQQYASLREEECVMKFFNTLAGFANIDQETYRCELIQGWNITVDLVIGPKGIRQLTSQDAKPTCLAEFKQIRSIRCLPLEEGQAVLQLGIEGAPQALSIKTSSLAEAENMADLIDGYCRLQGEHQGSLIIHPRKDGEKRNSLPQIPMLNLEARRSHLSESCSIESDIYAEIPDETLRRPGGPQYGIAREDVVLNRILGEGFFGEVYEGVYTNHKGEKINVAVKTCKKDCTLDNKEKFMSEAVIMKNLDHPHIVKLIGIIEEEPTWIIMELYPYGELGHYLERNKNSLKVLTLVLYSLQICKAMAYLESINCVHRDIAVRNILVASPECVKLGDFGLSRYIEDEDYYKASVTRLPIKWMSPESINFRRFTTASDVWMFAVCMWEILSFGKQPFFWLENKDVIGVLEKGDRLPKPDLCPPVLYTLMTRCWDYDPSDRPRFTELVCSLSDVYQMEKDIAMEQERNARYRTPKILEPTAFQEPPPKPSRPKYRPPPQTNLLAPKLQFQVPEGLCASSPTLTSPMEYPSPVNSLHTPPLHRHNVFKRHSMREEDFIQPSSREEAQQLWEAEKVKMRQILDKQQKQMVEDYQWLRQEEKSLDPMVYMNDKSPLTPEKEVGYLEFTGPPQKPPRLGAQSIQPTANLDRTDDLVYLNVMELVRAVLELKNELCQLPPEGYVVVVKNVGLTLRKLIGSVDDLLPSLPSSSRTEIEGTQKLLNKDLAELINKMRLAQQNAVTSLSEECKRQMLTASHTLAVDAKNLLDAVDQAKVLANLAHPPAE
# HUVEC inhibit = blocks proliferation of human endothelial cells; viability, % at 10 µM (by protocol); HUVEC proliferation, CellTiter-Glo luminescence, 72 h; hits give low values; 1.1% of 86,000 active;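 active means viability at or below 30%; inactive means viability above 30%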;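 further: 100% = median luminescence of DMSO-only cell control wells on each plate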
# H69AR growth 86K = growth inhibitors of human H69AR lung tumor cells; H69AR lung tumor viability, ATP luminescence, 72 h; hits give low values; viability, % at 10 µM; 6% of 85,000 active;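 active means viability at or below 40%; inactive means viability above 40%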;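 further: multidrug resistant small cell line overexpressing MRP-1 efflux transporter; 100% = mean luminescence of untreated control wells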
# Active calls of the source: *; x = not tested or not shown.
SMILES,MT1-MMP txn act,Fibroblast inh,Jurkat tox 60K,Pyk2 oligo antag,HUVEC inhibit,H69AR growth 86K
N#Cc1c(SCC(=O)Nc2nccs2)nc2c(c1-c1ccco1)CCCC2,1.1,98.4,-1.3,-0.51,97.7,22.7*
CCCCNC(=O)CN(C1CCCCC1)S(C)(=O)=O,1.1,99.3,1.1,0.53,104.0,93.8
COC(=O)c1ccc(C)c(NS(=O)(=O)c2ccc(OC)cc2)c1,x,55.8,x,-0.6,45.9,36.6*
COc1cccc(-c2nn(C)c3sc(C(=O)N4CCOCC4)cc23)c1,1.1,99.1,9.2,x,86.6,92.7
O=C(OCCN1C(=O)c2ccccc2C1=O)c1cc(=O)[nH]c2ccccc12,1.1,86.7,-1.9,-0.67,96.6,96.6
COc1cc(/C=C(/C(=O)c2cccs2)c2nc3ccccc3[nH]2)cc(OC)c1O,0.8,18.6*,x,-0.14,102.3,2.6*
COCc1c(C(=O)OCc2nc(N)nc(Nc3ccccc3C)n2)oc2ccccc12,1.3,x,1.5,-1.71,x,x
O=C(N/N=C1/CCCc2ccccc21)C(c1ccccc1)c1ccccc1,x,x,x,0.07,x,x
Cc1c(-c2nc(N)nc(Nc3ccccc3F)n2)oc2ccccc12,1.8,78.2,0.7,-1.53,79.2,19.8*
CCN(CC)c1ccc(NC(=O)c2cccnc2)c(C)c1,1.1,99.4,x,1.02,88.9,39.7*
CCC(=O)Nc1nc(-c2ccccc2)ns1,1.7,108.2,x,-0.23,102.3,84.0
Cc1ccc(OCCN2CCN(C(=O)CCC(=O)Nc3nnc(C)s3)CC2)cc1,1.1,99.5,13.4,-0.26,105.1,106.0
Cn1c(NC(=O)c2ccco2)cc(=O)n(C)c1=O,1.1,96.0,-1.6,0.47,98.7,23.7*
COc1ccc(Cl)cc1NC(=O)CCN1CCN(c2ccccc2C)CC1,1,x,x,0.92,x,x
O=c1oc2ccccc2n1CCCCCn1c(=O)oc2ccccc21,1.1,98.4,7.3,1.03,93.9,88.5
O=C(c1oc2ccccc2c1CSCc1ccccc1)N1CCN(c2ncccn2)CC1,1.1,78.7,0.6,-1.42,64.5,61.9
CCOC(=O)CSC1=C(C#N)C(=O)NC(c2ccc(OC)cc2)S1 (centres undefined),1.2,110.6,x,-0.27,79.1,2.2*
COc1ccc(OC)c(NC(=O)NC2(C(F)(F)F)Oc3ccccc3O2)c1,1.1,94.9,x,-1.27,68.6,13.0*
O=C(O)CCC(=O)Nc1ccc(N2CCCCCC2)cc1,0.8,90.9,x,1.76,95.2,84.2
CC(C)(C)NC(=O)NC(=O)COC(=O)c1cc(=O)[nH]c2ccccc12,1.1,94.2,x,-3.82*,91.2,91.1
COc1ccccc1/C=N/NC(=Nc1ccc(C)cc1)c1nc2ccccc2s1,1.9,77.0,x,x,86.4,44.4
COCCn1nnnc1C(c1ccc(OC)cc1)N1CCN(c2ccccc2F)CC1 (centres undefined),1,x,-1.3,-3.46*,x,x
CCc1nnc(NC(=O)CN2CCN(c3ccc(Cl)cc3)CC2)s1,1.3,95.5,x,x,89.3,99.7
O=C(Nc1ccc2nc(-c3ccco3)[nH]c2c1)c1ccco1,1.1,96.0,x,0.56,91.8,81.1
COc1cccc(OCC(O)CO)c1 (centres undefined),1.9,107.2,-4.8,0.51,104.2,80.5
SMILES,MT1-MMP txn act,Fibroblast inh,Jurkat tox 60K,Pyk2 oligo antag,HUVEC inhibit,H69AR growth 86K
O=C(CN(C(=O)CCC(=O)Nc1ccccn1)c1ccc2c(c1)OCCO2)NCCc1ccccc1,1.1,89.6,-0.8,-0.2,67.5,7.0*
O=c1c2cccc3c(N4CCOCC4)ccc(c32)c2nc3ccccc3n12,1.5,92.8,8.2,x,49.6,28.0*
Cc1nc(N2CCC3(CC2)OCCO3)c2nnn(Cc3ccccc3F)c2n1,1.3,95.6,x,-1.29,113.1,35.1*
CCOC(=O)N1CCC(Nc2c(-c3ccc(C)c(C)c3)c(=O)c2=O)CC1,1.2,100.3,4.0,0.66,93.6,33.5*
c1ccc(N(c2ccccc2)c2nc(N3CCCC3)nc(-n3ccnc3)n2)cc1,1.2,63.5,-6.6,-1.31,44.0,20.1*
CCOC(=O)Cn1nc(C)n(-c2ccc(C)cc2)c1=O,x,x,x,0.48,x,x
Cc1cc(C)c2nc(SC(C)C#N)cc(C)c2c1 (centres undefined),x,96.4,x,-1.44,93.0,30.6*
COc1cc(C2Nc3cccc4cccc(c34)N2)cc(OC)c1OC(C)=O,1.2,x,x,-2.06,x,x
